Active and inactive are the calls of the source. Cut-off read from the data, not from the text of the source, unless noted: active = inhibition above about 30%; inactive = the rest.

Test [1] in a line: SK-BR-3 cell growth inhibitors, pilot screen, 24 h, human (AID 572;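 active = viability at or below 10% of carrier control in both of two separate runs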;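 note: compound exposure lasted between 18 and 24 h rather than exactly 24 h; 100% = carrier-treated control wells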). The conditions noted are these: SK-BR-3 viability, CellTiter-Glo luminescence, at 10 µM, stronger effect = lower value. (In general: Cellular ATP, detected with luciferase, serves as a proxy for viable cell number.)
A short description of test [2]: HUVEC growth inhibition – cell-based, human, primary screen (AID 575;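 active = viability at or below 30% in both replicate assays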;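 note: 100% = median of untreated cell wells with 0.1% DMSO on each plate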). The conditions noted are these: HUVEC proliferation, CellTiter-Glo luminescence, 72 h; at 10 µM; stronger effect = lower value. The procedure, abridged:
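system = HUVEC primary cells | amount = 1250 cells/well | buffer or medium = supplemented EBM, 2% fetal bovine serum | dosing = single-point 10 µM, DMSO 0.1% final | times = 72 h compound incubation | detection = CTG luminescence | read-out = % viability relative to median vehicle-well signal on each plate | control set = vehicle and MePR control wells | format = collagen-coated 384-well format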

A short description of test [3]: growth inhibitors of H69AR lung tumor, primary screen, human, duplicate replicates (AID 580;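 active = viability at or under a set limit in both replicates, limit being median viability minus 3 SD, cut at about 48% in these data, passing the limit was not always enough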;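 note: 100% = mean luminescence of untreated wells and 0% = no signal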). The conditions noted are these: H69AR lung tumor cells viability, ATP luminescence, 72 h; at 10 µM; stronger effect = lower value.
A short description of test [4]: reversal of MRP1-mediated doxorubicin resistance, pilot screen, H69AR cells, doxorubicin co-treatment (AID 601;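 active = viability loss from added drug above about 55%, and viability with drug at most 40%, in both replicates, limit read from the data, passing the limit was not always enough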). Particulars: CellTiter-Glo, 72 h, at 10 µM; for differential viability (reversal): stronger effect = higher value.
Test [5] is described as follows: 384-well plate pilot, post-Golgi transport modulator project, inhibition of yeast transport mutant growth (AID 636; in the data active = inhibition above about 31%). Particulars: absorbance 615 nm, about 18 h, stronger effect = higher value.
A short description of test [6]: growth suppression of yeast trafficking mutant, preliminary HTS, modulators of trafficking downstream of Golgi apparatus project, 1536-format plate, OD 615 nm (AID 637). The conditions noted are these: yeast transport mutant growth, absorbance 615 nm, 18 h; stronger effect = higher value.
Setting [7] is: H69AR cells + 2 uM doxorubicin, measured here: viability with 2 uM doxorubicin, stronger effect = lower value.
[8] abbreviates: H69AR cells, compound alone cytotoxicity.

By viability is commonly meant a read-out of living cells in per cent, often relative to untreated cells. What is called inhibition is the drop in the measured response relative to a control, in per cent. `CCOc1ccc(NC(=O)COC(=O)Cn2cnnn2)cc1OCC`: the viability in test [1] was 86% (inactive); in test [2], 106% (inactive); in test [3], 107% (inactive); in test [4] (setting [7]), 108%; in test [4] (setting [8]), 107%. Besides, in test [4] (H69AR cells + 2 uM doxorubicin), the differential viability (reversal) was -0.92% (inactive). In addition, the inhibition was 1.23% (inactive) in test [5] and -0.36% (inactive) in test [6].
With `CCn1c(Cc2ccccc2)nnc1SCC(=O)Nc1cc(C)on1`, the viability in test [1] is 109% (inactive); in test [2] it was 114% (inactive); in test [3], 98.7% (inactive); in test [4] (setting [7]), 91%; in test [4] (setting [8]) it was 98.7%. Besides, the differential viability (reversal) in test [4] (H69AR cells + 2 uM doxorubicin) was 7.78% (inactive). Also, the inhibition in test [5] was -5.06% (inactive); in test [6], -2.95% (inactive).
For `COC(=O)c1sc(S(=O)(=O)N2CCN(c3ccccc3)CC2)c(C(=O)OC)c1C`, the viability is 69% (inactive) in test [1]; 96.1% (inactive) in test [2]; 85.6% (inactive) in test [3]; 87.5% in test [4] (setting [7]); 85.6% in test [4] (setting [8]). In test [4] (H69AR cells + 2 uM doxorubicin), the differential viability (reversal) is -1.87% (inactive). The inhibition in test [5] is -8.63% (inactive); in test [6] it was 4% (inactive).
Take `O=C1c2ccccc2C(=O)N1c1cccc(-c2nc3ccccc3o2)c1`: the viability was 114% (inactive) in test [1]; 72.5% (inactive) in test [2]; 111% (inactive) in test [3]; 103% in test [4] (setting [7]); 111% in test [4] (setting [8]). Besides, in test [4] (H69AR cells + 2 uM doxorubicin), the differential viability (reversal) was 7.94% (inactive). Besides, the results for the inhibition in test [5] and in test [6] were -4.13% (inactive) and -3.09% (inactive), respectively.
As to `C1=C(CCNc2ncnc3c2cnn3-c2ccccc2)CCCC1`, the viability in test [1] is 98% (inactive); in test [2], 116% (inactive); in test [3] it was 88.7% (inactive); in test [4] (setting [7]), 82.3%; in test [4] (setting [8]), 88.7%. The differential viability (reversal) in test [4] (H69AR cells + 2 uM doxorubicin) is 6.36% (inactive). Moreover, the inhibition in test [5] is -4.13% (inactive); in test [6] it was 0.91% (inactive).
On to `C=CCC1(O)C(=O)Nc2ccccc21` (configuration not stated), for which the viability is 93% (inactive) in test [1]; 108% (inactive) in test [2]; 98.2% (inactive) in test [3]; 79.4% in test [4] (setting [7]); 98.2% in test [4] (setting [8]). The differential viability (reversal) in test [4] (H69AR cells + 2 uM doxorubicin) is 18.9% (inactive). The inhibition was -5.2% (inactive) in test [5] and 1.82% (inactive) in test [6].
On to `O=C(c1cnn2c(C(F)F)cc(-c3ccccc3)nc12)N1CCN2CCCC2C1` (configuration not stated), for which the viability was 103% (inactive) in test [1]; 103% (inactive) in test [2]; 79.1% (inactive) in test [3]; 80.8% in test [4] (setting [7]); 79.1% in test [4] (setting [8]). Moreover, in test [4] (H69AR cells + 2 uM doxorubicin), the differential viability (reversal) was -1.71% (inactive). Also, the inhibition was -4.79% (inactive) in test [5] and 1.82% (inactive) in test [6].
In the case of `CSc1nnc(-c2cnccn2)n1Cc1ccccc1`, the viability in test [1] was 96% (inactive); in test [2], 92.5% (inactive); in test [3] it was 102% (inactive); in test [4] (setting [7]) it was 95.7%; in test [4] (setting [8]), 102%. For the same compound, the differential viability (reversal) in test [4] (H69AR cells + 2 uM doxorubicin) is 6.43% (inactive). Also, the inhibition in test [5] is -2.88% (inactive); in test [6] it was 0.73% (inactive).
For the compound `Clc1cccc(-c2nnc3sc(-c4ccccc4)nn23)c1`, the viability in test [1] is 86% (inactive); in test [2], 124% (inactive); in test [3], 89.5% (inactive); in test [4] (setting [7]), 92.6%; in test [4] (setting [8]), 89.5%. For the same compound, in test [4] (H69AR cells + 2 uM doxorubicin), the differential viability (reversal) was -3.02% (inactive). For the same compound, the values for the inhibition in test [5] and in test [6] were -0.27% (inactive) and -4% (inactive), respectively.
For `O=C(NC1CCS(=O)(=O)C1)OC1CCCCC1` (configuration not stated), the viability in test [1] is 75% (inactive); in test [2], 111% (inactive); in test [3], 93.4% (inactive); in test [4] (setting [7]) it was 104%; in test [4] (setting [8]), 93.4%. Further, the differential viability (reversal) in test [4] (H69AR cells + 2 uM doxorubicin) was -10.9% (inactive). Moreover, the inhibition in test [5] was -0.82% (inactive); in test [6] it was 1.82% (inactive).
As for `CCC(C(=O)NC(C)CCc1ccco1)n1nc(C)n2c(cc3occc32)c1=O` (configuration not stated), the viability in test [1] is 129% (inactive); in test [2] it was 103% (inactive); in test [3], 83.5% (inactive); in test [4] (setting [7]), 99.7%; in test [4] (setting [8]), 83.5%. The differential viability (reversal) in test [4] (H69AR cells + 2 uM doxorubicin) is -16.1% (inactive). For the same compound, the inhibition was -6.3% (inactive) in test [5] and -1.64% (inactive) in test [6].
In the case of `CCOCC(=O)Nc1c(C(=O)Nc2ccc(OC)cc2OC)oc2ccccc12`, the viability in test [1] was 65.5% (inactive); in test [2] it was 50.9% (inactive); in test [3] it was 48% (active); in test [4] (setting [7]), 48.3%; in test [4] (setting [8]), 48%. Further, in test [4] (H69AR cells + 2 uM doxorubicin), the differential viability (reversal) is -0.305% (inactive). The inhibition in test [5] is -6.62% (inactive); in test [6] it was -3.77% (inactive).
`COC(=O)CNc1nc(C2CC2)nc2c1nnn2Cc1ccccc1Cl`: the viability in test [1] is 89% (inactive); in test [2], 84.9% (inactive); in test [3] it was 94.7% (inactive); in test [4] (setting [7]) it was 97%; in test [4] (setting [8]), 94.7%. Moreover, the differential viability (reversal) in test [4] (H69AR cells + 2 uM doxorubicin) was -2.29% (inactive). Further, the inhibition was -9.04% (inactive) in test [5] and 1.13% (inactive) in test [6].
As for `N#CC1=C(N)OC2=C(C(=O)CCC2)C1CCc1ccccc1` (configuration not stated), the viability in test [1] was 98% (inactive); in test [2] it was 91.9% (inactive); in test [3], 103% (inactive); in test [4] (setting [7]), 89.3%; in test [4] (setting [8]), 103%. The differential viability (reversal) in test [4] (H69AR cells + 2 uM doxorubicin) was 14.2% (inactive). In addition, the figures for the inhibition in test [5] and in test [6] were -6.08% (inactive) and 1.64% (inactive), respectively.

Values taken from PubChem BioAssay.
